High-throughput results: PubChem BioAssay, several laboratories
KLK5 inh – human KLK5 protease inhibitors, primary screen, biochemical, 1536-well; recombinant hK5, fluorogenic AMC substrate cleavage; inhibition, % at 5 µM; 210,000 compounds, 0.59% hits;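 active = inhibition of 40% or more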;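 note: 0% = enzyme controls without compound and 100% = no-enzyme blanks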
Calb biofilm kill – clotrimazole potentiators killing C. albicans biofilm, primary screen, 4-compound mixtures; C. albicans biofilm persisters + clotrimazole, fluorescence viability; primary screen in compound mixtures of four per well; 120,000 compounds, 0.02% hits; AID 1242, 2008; inhibition, % at 7.6 µM;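 active = inhibition above 30.3% in the primary screen of four-compound pools, then above 30% when the compound was retested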;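 note: compounds exposed to preformed 24 h biofilms for 48 h; 0% = untreated biofilm control and 100% = clotrimazole plus chlorhexidine kill blank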
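System: C. albicans CAF4-2 wild-type biofilms; Medium: RPMI/MOPS medium, pH 7.0; Reagent: Clotrimazole, 50 µg/mL; Times: biofilm formation 24 h, compound exposure 48 h, 37 °C; Detection: 2-h Alamar Blue fluorescence, 535/590 nm excitation/emission; Evaluation: percent inhibition of biofilm viability.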
FXIa inh 1536 – human FXIa protease inhibitors, primary screen, biochemical, 1536-well | Coagulation factor XI (Homo sapiens), P03951 | purified FXIa, Boc-Glu-Ala-Arg-AMC fluorogenic substrate | inhibition, % at 5 µM | 220,000 compounds, 0.14% hits | AID 798, 2007;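 active = inhibition of at least 40%; inactive = inhibition below 40%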;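 note: fluorescence of freed AMC excited at 355 nm; 0% = enzyme without compound and 100% = no enzyme blank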
Thrombin inh – human alpha-thrombin inhibitors, primary screen, counter-screen for coagulation protease inhibitor project, biochemical, 1536-well, fluorogenic AMC substrate; AID 1046, 2008; Boc-VPR-AMC fluorogenic substrate cleavage; 220,000 compounds, 0.26% hits; Prothrombin (Homo sapiens), P00734; inhibition, % at 5 µM;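 active = inhibition at or above 40%; inactive = inhibition below 40%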;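 note: 0% = enzyme with no compound and 100% = wells without enzyme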
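System – human alpha-thrombin protein · Reagent – Boc-VPR-AMC substrate, 15 µM final · Compound – 5 µM single dose in 0.2% DMSO · Schedule – reaction at room temperature · Technique – AMC fluorescence at 355 nm excitation and 460 nm emission · Read-out basis – % inhibition relative to enzyme controls and enzyme-free blanks · Control set – no-compound enzyme wells and no-enzyme blanks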
FXIIa inh – human FXIIa protease inhibitors, primary screen, biochemical, 1536-well. purified FXIIa, Boc-QGR-AMC fluorogenic substrate, 2 h. AID 800, 2007. 220,000 compounds, 0.3% hits. Coagulation factor XII (Homo sapiens), P00748. inhibition, % at 5 µM; in the data active = inhibition above about 40%;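 note: 0% = enzyme with no compound and 100% = blank without enzyme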
Target sequence (P00748 20-372 limits assumed): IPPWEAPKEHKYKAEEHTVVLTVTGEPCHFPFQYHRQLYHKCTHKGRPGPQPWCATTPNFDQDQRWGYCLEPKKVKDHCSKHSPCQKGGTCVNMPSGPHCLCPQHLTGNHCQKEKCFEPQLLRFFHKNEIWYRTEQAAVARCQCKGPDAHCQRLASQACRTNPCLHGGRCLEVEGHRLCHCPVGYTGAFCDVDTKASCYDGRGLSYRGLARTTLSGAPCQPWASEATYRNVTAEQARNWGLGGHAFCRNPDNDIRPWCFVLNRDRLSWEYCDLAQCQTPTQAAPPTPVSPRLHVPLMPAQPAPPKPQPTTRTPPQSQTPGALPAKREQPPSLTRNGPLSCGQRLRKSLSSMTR
Target sequence (P00748 373-615 limits assumed): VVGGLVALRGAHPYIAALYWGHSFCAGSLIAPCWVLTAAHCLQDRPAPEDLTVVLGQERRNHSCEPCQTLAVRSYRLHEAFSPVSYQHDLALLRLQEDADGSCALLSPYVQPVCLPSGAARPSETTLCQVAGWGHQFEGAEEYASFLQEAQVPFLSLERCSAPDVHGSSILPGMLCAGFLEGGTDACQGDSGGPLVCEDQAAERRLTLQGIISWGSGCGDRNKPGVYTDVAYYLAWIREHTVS
Furin inhibitor – human furin inhibitors, primary screen, biochemical, fluorescence intensity. inhibition, % at 20 µM or 30 µM. AID 463115, 2010. 220,000 compounds, 0.061% hits. purified furin, fluorogenic substrate cleavage; in the data active = inhibition above about 25%
Numbers without * were called inactive; / = no result given. A selection: hits, their analogues and other compounds. The true share with any hit is near 1.1%.

SMILES	KLK5 inh	Calb biofilm kill	FXIa inh 1536	Thrombin inh	FXIIa inh	Furin inhibitor
O=c1c(Cc2ccc(F)cc2)c(O)ccn1CCCN1CCOCC1	-10	14	-4	2	8	-26
OCCN1CCN(c2nc(-c3ccccc3)c3cc(Cl)ccc3n2)CC1	-4	/	4	0	17	-11
Cc1cc2ncn(S(=O)(=O)N3CCOCC3)c2cc1C	47*	/	3	80*	18	27*
COc1ccc(CSc2ncn[nH]2)cc1[N+](=O)[O-]	-5	8	2	0	7	-16
COc1cccc(C(=O)/C(C#N)=N/Nc2cccc(-c3ccnc(C)n3)c2)c1	-3	15	-3	7	17	-10
O=C1c2[nH]nc(-c3ccccc3O)c2C(c2ccccc2F)N1Cc1ccco1 (centres undefined)	41*	/	15	23	22	-12
CCCCc1[nH]c(=O)c(C#N)c2c1CCCC2	-6	/	34	3	49*	-3
Cc1ccc(NC(=O)C2CC(=O)Nc3nncn32)cc1 (centres undefined)	-6	20	-2	-10	12	-8
CC(C(=O)NCc1cccnc1)N1C(=O)c2ccccc2C1=O (centres undefined)	0	/	-9	-7	-1	-20
COc1ccc(-c2c[n+]3c4n2CCCCC4=C(c2ccccc2)C3)cc1	-143	/	-3	58*	-2	-113
O=C(NCc1ccc(F)cc1)c1ccc(S(=O)(=O)Nc2cccc(C(F)(F)F)c2)cc1	49*	13	5	25	10	3
CCOc1cc(S(=O)(=O)n2nc(C)cc2C)ccc1Br	/	6	1	4	7	-14
Cc1cccc(Nc2cc(=O)[nH]c(=O)[nH]2)c1C	-6	18	31	1	45*	1
CCOc1ccc(CCNC(=O)c2cc3ccccn3n2)cc1OCC	60*	/	7	9	9	-8
CCN(CC(=O)Nc1ccc(N2CCOCC2)cc1)C(=O)COc1ccccc1OC	2	8	2	3	13	-17
C/C(=N\NC(=O)CCn1nnc2ccccc21)c1cccs1	19	6	11	24	43*	-2
Cc1ccc(NC(=O)c2ccc3ccccc3n2)cc1S(=O)(=O)N1CCOCC1	15	12	28	48*	24	-16
NC(N)=N/N=C/c1cccc(Cl)c1Cl	-3	0	-6	-4	3	-15
CC(=O)OCC(OC(C)=O)C(OC(C)=O)C(OC(C)=O)C(=O)Nc1cccc(C)c1 (centres undefined)	5	-5	2	-1	7	0
O=C(NCc1ccc(C(F)(F)F)cc1)C12CN(Cc3ccccc3)CC1C(c1cccc([N+](=O)[O-])c1)=NO2 (centres undefined)	42*	/	8	17	9	-8
O=C(NCc1ccccc1)C1COc2ccccc2O1 (centres undefined)	-7	10	5	6	15	30*
COC(=O)C1C/C(=N\NS(=O)(=O)c2ccc(C)cc2)c2sccc2C1 (centres undefined)	-9	8	8	1	8	-26
O=C(O)CCN1C(=O)C2C3c4ccccc4C(c4ccccc43)C2C1=O (centres undefined)	4	15	3	1	7	-20
CSc1nc(-c2ccccc2)nc(N2CCOCC2)c1C(C)=O	19	10	29	50*	35	-6
CCc1nnc(NC(=O)CSc2nc3cc(OC)ccc3cc2C)s1	-5	3	-7	10	6	-22
SMILES	KLK5 inh	Calb biofilm kill	FXIa inh 1536	Thrombin inh	FXIIa inh	Furin inhibitor
COc1ccccc1C(=O)n1nc(-c2cccnc2)nc1NCc1ccccc1	0	12	15	/	3	-14
CCCCN(C(=S)SC)C1CCS(=O)(=O)C1 (centres undefined)	0	14	0	0	6	-21
O=C(O)[C@@H](c1ccccc1)N1Cc2ccccc2C1=O	49*	/	7	1	13	-10
COc1ccc(NS(=O)(=O)c2ccc(NC(=S)NC(=O)C(C)C)cc2)cc1	-3	/	-8	-7	-7	-25
CCOC(=O)c1sc2cc([N+](=O)[O-])cc(SCC(=O)OC)c2c1N	68*	/	11	29	31	-2
Cc1cc(C(C#N)c2cccc(Cl)c2)n2ncnc2n1 (centres undefined)	-1	/	14	1	42*	-12
O=C(CC(=O)N/N=C/c1cccs1)NCc1ccccc1	-4	17	-9	-1	1	-3
COc1cc(/C=C/C(=O)OCC(=O)NC(=O)NC(C)C)ccc1O	-2	5	-2	-15	0	27*
CC(NC(=O)c1cnc2n(c1=O)CCS2)c1ccccc1 (centres undefined)	41*	/	-5	-2	5	-12
CSc1nc(-c2ccccc2)nc(N2CCCC2)c1C(C)=O	-3	/	-2	0	11	-6
O=C1SCCC1NC(=O)C(c1ccccc1)c1ccccc1 (centres undefined)	94*	20	60*	14	40*	-4
Cc1ccc(-c2nnc3n2N=C(c2ccc(Br)cc2)CS3)cc1	-8	/	40	-6	53*	-33
O=C(N/N=C/c1cccc([N+](=O)[O-])c1)c1cccc2cc[nH]c12	3	-1	-8	2	7	-26
Cc1ccc(S(=O)(=O)NCC(=O)OCC(=O)Nc2ncc(Cl)cc2Cl)cc1	4	/	6	8	71*	-17
CC(=O)Nc1ccc(NC(=O)CSc2ccccn2)cc1	-4	19	-11	-1	-1	-7
COc1ccc(-c2cc(C(=O)N3CC4(C)CC3CC(C)(C)C4)no2)cc1 (centres undefined)	0	/	3	4	12	-5
O=C(NNc1cc(N2CCOCC2)nc(N2CCOCC2)n1)c1ccc([N+](=O)[O-])cc1	68*	18	31	3	22	-1
COCC(=O)Nc1nc(-c2ccccc2)ns1	58*	13	-11	19	24	-12
CCOc1ccc(S(=O)(=O)n2ccc(C)n2)c2ccccc12	49*	/	6	16	16	-15
Cc1ccc(NC(=O)/C=N/OCC(=O)NCc2ccccc2Cl)cc1	7	22	3	2	14	-20
